Series [1] can be described thus: Stability in human plasma assessed as level of lactone form of compound after 2 hrs by HPLC. It is filed as ADME, cell-free. The following applies: read-out: Activity. Summed up:
(§1)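 Incubated in plasma at 37 °C; aliquots taken at 2, 4, 6, 8 and 24 h. Protein precipitated with cold acetonitrile (-20 °C) and removed by centrifugation. Supernatant stored at -20 °C, then analysed by C-18 HPLC (methanol/water/0.1% acetic acid) with detection at 254 nm. Percent lactone = lactone level at each time point relative to t = 0 h.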

The nature of series [2]: Stability in human plasma assessed as level of lactone form of compound after 6 hrs by HPLC. It is filed as ADME, cell-free. As to conditions: read-out: Activity. A digest of the protocol:
as §1

Series [3] can be described thus: Stability in mouse plasma assessed as level of lactone form of compound after 24 hrs by HPLC. As to conditions: read-out: Activity. It is filed as ADME, cell-free. A digest of the protocol: as §1
Series [4] can be described thus: Stability in human plasma assessed as level of lactone form of compound after 4 hrs by HPLC. It is filed as ADME, cell-free. The following applies: read-out: Activity. Summed up: as §1
Series [5] can be described thus: Stability in mouse plasma assessed as level of lactone form of compound after 8 hrs by HPLC. Type of series: ADME, cell-free. The following applies: read-out: Activity. A digest of the protocol:
as §1

Series [6] is described as follows: Stability in human plasma assessed as level of lactone form of compound after 24 hrs by HPLC. Type of series: ADME, cell-free. As to conditions: read-out: Activity. Summed up:
as §1

Series [7] can be described thus: Stability in mouse plasma assessed as level of lactone form of compound after 4 hrs by HPLC. Type of series: ADME, cell-free. The following applies: read-out: Activity. Summed up: as §1
A further series relates to T-24. Briefly: Growth inhibition of human T24 cells after 4 days by MTT assay. It is filed as functional. More on the design: concentration or dose not given beside the values. A digest of the protocol:
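After 4 days, MTT (5 mg/mL solution) added, 4 h further incubation, formazan dissolved in DMSO, absorbance read at 570 nm. Survival expressed as percent of untreated control wells; inhibition rates derived.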
(In general: Tetrazolium assays rely on reduction of a dye to a coloured formazan, in cell work by metabolically active cells.)

A short description of series [8]: Stability in mouse plasma assessed as level of lactone form of compound after 6 hrs by HPLC. It is filed as ADME, cell-free. As to conditions: read-out: Activity. Summed up:
as §1

A short description of series [9]: Stability in human plasma assessed as level of lactone form of compound after 8 hrs by HPLC. Type of series: ADME, cell-free. The following applies: read-out: Activity. Summed up: as §1
Series [10] in a line: Stability in mouse plasma assessed as level of lactone form of compound after 2 hrs by HPLC. It is filed as ADME, cell-free. The following applies: read-out: Activity. A digest of the protocol:
as §1

Turning to `CC[C@@]1(OC(=O)CNC(=O)C2=CC(C)(C)N(O)C2(C)C)C(=O)OCc2c1cc1n(c2=O)Cc2cc3ccccc3nc2-1`, the figures for the remaining at 2 h in [1] and in series [10] were 78.7% and 76.3%, respectively. Moreover, the remaining at 6 h in [2] was found to be 56.1%; in series [8] it was 43.9%. The results for the remaining at 24 h in series [3] and in series [6] were 10.8% and 7.8%, respectively. Moreover, the remaining at 4 h in series [4] is 65.2%; in series [7], 57.6%. Also, the remaining at 8 h in series [5] was 31.8%; in series [9], 34.4%. Besides, the “inhibition (INH)” value in the series on T-24 came out at 34.5%.
Consider `CC[C@@]1(OC(=O)[C@H](CC(C)C)NC(=O)C2=CC(C)(C)N(O)C2(C)C)C(=O)OCc2c1cc1n(c2=O)Cc2cc3ccccc3nc2-1`, for which the “inhibition (INH)” value in the series on T-24 was determined as 16.4%.
On the same count and under the same terms, as for `CC[C@@]1(OC(=O)[C@H](C)NC(=O)C2=CC(C)(C)N(O)C2(C)C)C(=O)OCc2c1cc1n(c2=O)Cc2cc3ccccc3nc2-1`, the figure is 25.9%; as for `CC[C@@]1(OC(=O)[C@H](Cc2ccccc2)NC(=O)C2=CC(C)(C)N(O)C2(C)C)C(=O)OCc2c1cc1n(c2=O)Cc2cc3ccccc3nc2-1`, 26.4%; as for `CC[C@@]1(OC(=O)[C@H](CCSC)NC(=O)C2=CC(C)(C)N(O)C2(C)C)C(=O)OCc2c1cc1n(c2=O)Cc2cc3ccccc3nc2-1`, 25.5%.
Regarding `CC[C@@]1(O)C(=O)OCc2c1cc1n(c2=O)Cc2cc3ccccc3nc2-1` [CAMPTOTHECIN], the remaining at 2 h in series [1] came to 61.4%; in series [10] it was 55.1%. Moreover, the values for the remaining at 6 h in [2] and in series [8] were 19.4% and 24.5%, respectively. In addition, the remaining at 24 h in [3] stood at 5.3%; in series [6], 3.8%. The remaining at 4 h was 28.4% in series [4] and 40.5% in series [7]. Further, the results for the remaining at 8 h in series [5] and in series [9] were 10.9% and 14.6%, respectively. For the same molecule, the “inhibition (INH)” value in the series with T-24 is on record as 15.4%.
As for `CCc1c2c(nc3ccc(OC(=O)N4CCC(N5CCCCC5)CC4)cc13)-c1cc3c(c(=O)n1C2)COC(=O)[C@]3(O)CC` [IRINOTECAN], in the series on T-24, the “inhibition (INH)” value came out at 23.8%.

These data come from ChEMBL document CHEMBL1154452, “First synthesis of novel spin-labeled derivatives of camptothecin as potential antineoplastic agents” (Eur J Med Chem, 2008).
